Legend:
[1] = target: Serotonin 2 (5-HT2) receptor (Rattus norvegicus, UniProt P30994+P08909+P14842); assay: In vitro binding affinity on 5-hydroxytryptamine 2 receptor is inhibition of binding of [125I]- I-LSD to P11 cells
Summary of the method: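 Competition binding on membranes from P11 cells (pituitary tumor 7315A line, 5-HT2 without D2 or other serotonin subtypes); 0.4–0.5 nM [125I]I-LSD in 50 mM Tris-HCl pH 7.4; 1 μM ketanserin defines nonspecific; 37 °C, 60 min; filtration, gamma counting. IC50 from curve fitting, Ki by Cheng–Prusoff.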

[2] = target: T1, Adrenergic receptor alpha-2 (Rattus norvegicus, UniProt P22086+P19328+P22909); assay: In vitro binding affinity on alpha-2 receptor is inhibition of binding of [3H]- rauwolscine to rat cortex
T1 sequence (P22086 whole entry): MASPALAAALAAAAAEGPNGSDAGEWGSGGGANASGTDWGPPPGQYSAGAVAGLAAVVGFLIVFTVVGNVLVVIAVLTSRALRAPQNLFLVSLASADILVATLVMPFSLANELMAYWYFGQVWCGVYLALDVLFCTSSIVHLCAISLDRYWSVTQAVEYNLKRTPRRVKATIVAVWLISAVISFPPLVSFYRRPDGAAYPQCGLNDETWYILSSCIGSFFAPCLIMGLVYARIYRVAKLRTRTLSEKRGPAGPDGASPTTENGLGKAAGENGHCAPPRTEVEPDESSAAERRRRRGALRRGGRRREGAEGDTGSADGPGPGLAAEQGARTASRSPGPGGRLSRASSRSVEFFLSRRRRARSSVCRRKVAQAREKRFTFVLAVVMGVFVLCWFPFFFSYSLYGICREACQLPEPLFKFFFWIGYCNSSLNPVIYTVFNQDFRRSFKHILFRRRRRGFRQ
T1 sequence (P19328 whole entry): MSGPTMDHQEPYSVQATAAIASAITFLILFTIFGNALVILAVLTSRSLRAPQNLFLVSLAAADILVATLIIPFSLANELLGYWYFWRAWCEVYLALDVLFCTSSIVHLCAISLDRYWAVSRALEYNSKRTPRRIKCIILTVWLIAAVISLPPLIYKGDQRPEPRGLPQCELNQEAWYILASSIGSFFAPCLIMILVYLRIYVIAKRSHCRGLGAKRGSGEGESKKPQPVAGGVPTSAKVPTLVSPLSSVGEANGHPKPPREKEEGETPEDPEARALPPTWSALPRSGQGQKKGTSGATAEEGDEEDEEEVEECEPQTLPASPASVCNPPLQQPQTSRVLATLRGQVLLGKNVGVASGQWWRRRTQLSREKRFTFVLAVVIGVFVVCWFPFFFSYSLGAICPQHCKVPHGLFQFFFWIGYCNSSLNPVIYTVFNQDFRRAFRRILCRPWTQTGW
T1 sequence (P22909 whole entry): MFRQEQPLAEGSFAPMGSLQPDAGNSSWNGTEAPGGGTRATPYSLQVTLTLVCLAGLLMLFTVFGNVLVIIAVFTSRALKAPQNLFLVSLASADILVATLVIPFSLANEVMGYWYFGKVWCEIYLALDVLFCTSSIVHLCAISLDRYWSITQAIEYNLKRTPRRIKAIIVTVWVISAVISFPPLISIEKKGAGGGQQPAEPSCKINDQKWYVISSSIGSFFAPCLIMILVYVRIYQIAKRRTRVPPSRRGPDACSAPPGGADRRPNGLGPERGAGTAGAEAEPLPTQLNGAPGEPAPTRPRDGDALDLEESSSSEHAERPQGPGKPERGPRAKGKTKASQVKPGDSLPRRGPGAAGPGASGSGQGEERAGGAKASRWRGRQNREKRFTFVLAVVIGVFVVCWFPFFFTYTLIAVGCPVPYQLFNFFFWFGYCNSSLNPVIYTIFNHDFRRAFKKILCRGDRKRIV
Summary of the method: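 Rat cerebral cortex membranes, 2 nM [3H]rauwolscine in 20 mM HEPES pH 7.4, run in triplicate; nonspecific with 10 μM phentolamine; 20 °C, 30 min; glass fiber filtration, liquid scintillation counting. IC50 by curve fitting, converted to Ki via Cheng–Prusoff.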

D(2) dopamine receptor = D(2) dopamine receptor (Rattus norvegicus, UniProt P61169); assay: Inhibition of [125I]- NCQ 298 binding to D2 receptor of rat striatal tissue; format: tissue-based, Striatum
Rattus norvegicus [3] = assay: In vivo blood concentration of [18F]-labeled compound by rat brain at 1 hr; format: functional, organism-based
Summary of the method: (§1)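 Sprague–Dawley rats (200–300 g) under ketamine/xylazine anesthesia given 0.5–1.0 mL of 0.9% saline containing 18F-labeled ligand (20–150 μCi) i.v. via femoral vein. Killed by decapitation at set times (5 min to 5 h). A blood sample was taken and gamma-counted, expressed as % ID/g of blood. Mean ± SEM, n = 4-8.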

Rattus norvegicus [4] = assay: In vivo blood concentration of [18F]-labeled compound by rat brain at 4 hr; format: functional, organism-based; summary of the method: as §1
Rattus norvegicus [5] = assay: In vivo brain uptake of [18F]-labeled compound by rat brain at 2 hr; format: functional, organism-based
Summary of the method: (§2)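 Sprague–Dawley rats (200–300 g), anesthetized with ketamine/xylazine, received 18F-labeled ligand (20–150 μCi) in 0.5–1.0 mL 0.9% saline i.v. (femoral vein). Decapitated at set intervals from 5 min to 5 h. Whole brain removed, weighed and gamma-counted, expressed as % ID/brain and % ID/g brain. Mean ± SEM, n = 4-8.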

Rattus norvegicus [6] = assay: In vivo brain uptake of [18F]-labeled compound by rat brain at 5 min; format: functional, organism-based; summary of the method: as §2
Rattus norvegicus [7] = assay: In vivo brain uptake of [18F]-labeled compound by rat brain at 4 hr; format: functional, organism-based; summary of the method: as §2
Rattus norvegicus [8] = assay: In vivo brain uptake of [18F]-labeled compound by rat brain at 3h; format: functional, organism-based; summary of the method: as §2
Rattus norvegicus [9] = assay: In vivo brain uptake of [18F]-labeled compound by rat brain at 1 hr; format: functional, organism-based; summary of the method: as §2
Rattus norvegicus [10] = assay: In vivo brain uptake of [18F]-labeled compound by rat brain at 5 hr; format: functional, organism-based; summary of the method: as §2
[11] = Partition coefficient (logP); format: physicochemical; details: C-18 reversed-phase HPLC
Summary of the method: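 Lipophilicity measured as log P by the C-18 reversed-phase HPLC method of Kraak et al.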

Rattus norvegicus [12] = assay: In vivo blood concentration of [18F]-labeled compound by rat brain at 2 hr; format: functional, organism-based; summary of the method: as §1
Rattus norvegicus [13] = assay: In vivo blood concentration of [18F]-labeled compound by rat brain at 3h; format: functional, organism-based; summary of the method: as §1
Rattus norvegicus [14] = assay: In vivo blood concentration of [18F]-labeled compound by rat brain at 30 min; format: functional, organism-based; summary of the method: as §1
Rattus norvegicus [15] = assay: In vivo blood concentration of [18F]-labeled compound by rat brain at 5 min; format: functional, organism-based; summary of the method: as §1
Rattus norvegicus [16] = assay: In vivo brain uptake of [18F]-labeled compound by rat brain at 30 min; format: functional, organism-based; summary of the method: as §2
Rattus norvegicus [17] = assay: In vivo blood concentration of [18F]-labeled compound by rat brain at 5 hr; format: functional, organism-based; summary of the method: as §1
[18] = target: D(3) dopamine receptor (Rattus norvegicus); assay: In vitro binding affinity on D3 receptor is inhibition of binding of [125I]- NCQ 298 to Sf9 cells infected with recombinant baculovirus

Chain of D(2) dopamine receptor (P61169 whole entry): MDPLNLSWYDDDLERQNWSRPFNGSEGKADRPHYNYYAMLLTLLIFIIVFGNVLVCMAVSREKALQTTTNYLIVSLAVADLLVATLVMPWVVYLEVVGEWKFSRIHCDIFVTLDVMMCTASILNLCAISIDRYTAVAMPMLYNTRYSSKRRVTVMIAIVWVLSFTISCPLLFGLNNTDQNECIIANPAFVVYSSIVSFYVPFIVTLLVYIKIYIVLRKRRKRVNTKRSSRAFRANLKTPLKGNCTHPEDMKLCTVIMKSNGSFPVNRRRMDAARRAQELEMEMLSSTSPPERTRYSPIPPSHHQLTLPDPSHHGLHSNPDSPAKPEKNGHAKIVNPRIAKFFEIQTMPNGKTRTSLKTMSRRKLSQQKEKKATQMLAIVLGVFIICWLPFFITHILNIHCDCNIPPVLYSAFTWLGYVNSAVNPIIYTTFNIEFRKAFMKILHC

COc1cc(Br)cc(C(=O)NC2CC3CCCC(C2)N3Cc2ccc(F)cc2)c1OC (stereo not drawn)
Ki [1]: 3.1 nM
Ki [2]: 1900 nM
Ki (D(2) dopamine receptor): 0.02 nM

COc1cc(N)c(Cl)cc1C(=O)NC1CCN(Cc2ccccc2)CC1 [CLEBOPRIDE]
Ki [1]: 89 nM
Ki [2]: 600 nM

COc1cc(N)c(Cl)cc1C(=O)NC1CCN(Cc2ccc(F)cc2)CC1
Ki [1]: 283 nM
Ki [2]: 1300 nM

COc1cccc(C(=O)NC2CC3CCCC(C2)N3Cc2ccccc2)c1OC (stereo not drawn)
Ki (D(2) dopamine receptor): 0.038 nM

COc1cc(N)c(Cl)cc1C(=O)NC1CC2CCCC(C1)N2Cc1ccccc1 (stereo not drawn)
Ki (D(2) dopamine receptor): 0.036 nM

COc1cc(N)c(Cl)cc1C(=O)N[C@@H]1C[C@H]2CCC[C@@H](C1)N2Cc1ccc(F)cc1
Ki [1]: 2200 nM
Ki (D(2) dopamine receptor): > 10 nM

COc1cccc(C(=O)NC2CC3CCCC(C2)N3Cc2ccc(F)cc2)c1OC (stereo not drawn)
Ki [1]: 84 nM
ID/g (Rattus norvegicus [3]): 0.044%
ID/g (Rattus norvegicus [4]): 0.013%
Ki [2]: 1300 nM
ID/brain (Rattus norvegicus [5]): 0.44%
ID/g (Rattus norvegicus [5]): 0.27%
ID/brain (Rattus norvegicus [6]): 0.64%
ID/g (Rattus norvegicus [6]): 0.39%
ID/brain (Rattus norvegicus [7]): 0.36%
ID/g (Rattus norvegicus [7]): 0.22%
ID/brain (Rattus norvegicus [8]): 0.37%
ID/g (Rattus norvegicus [8]): 0.23%
ID/brain (Rattus norvegicus [9]): 0.31%
ID/g (Rattus norvegicus [9]): 0.23%
ID/brain (Rattus norvegicus [10]): 0.23%
ID/g (Rattus norvegicus [10]): 0.14%
logP [11]: 2.86
ID/g (Rattus norvegicus [12]): 0.024%
ID/g (Rattus norvegicus [13]): 0.019%
ID/g (Rattus norvegicus [14]): 0.089%
ID/g (Rattus norvegicus [15]): 0.156%
ID/brain (Rattus norvegicus [16]): 0.35%
ID/g (Rattus norvegicus [16]): 0.2%
ID/g (Rattus norvegicus [17]): 0.005%

COc1cc(Br)cc(C(=O)NC2CCN(Cc3ccccc3)CC2)c1OC
Ki (D(2) dopamine receptor): 0.31 nM

COc1cc(Br)cc(C(=O)NC2CC3CCCC(C2)N3Cc2ccccc2)c1OC (stereo not drawn)
Ki (D(2) dopamine receptor): 0.033 nM

COc1cccc(C(=O)NC2CCN(Cc3ccc(F)cc3)CC2)c1OC
Ki [1]: 1840 nM
ID/g (Rattus norvegicus [3]): 0.043%
ID/g (Rattus norvegicus [4]): 0.01%
Ki [2]: 3000 nM
ID/brain (Rattus norvegicus [5]): 0.5%
ID/g (Rattus norvegicus [5]): 0.33%
ID/brain (Rattus norvegicus [6]): 1.28%
ID/g (Rattus norvegicus [6]): 0.81%
ID/brain (Rattus norvegicus [7]): 0.17%
ID/g (Rattus norvegicus [7]): 0.11%
ID/brain (Rattus norvegicus [8]): 0.38%
ID/g (Rattus norvegicus [8]): 0.25%
ID/brain (Rattus norvegicus [9]): 0.57%
ID/g (Rattus norvegicus [9]): 0.36%
ID/brain (Rattus norvegicus [10]): 0.19%
ID/g (Rattus norvegicus [10]): 0.12%
logP [11]: 2.83
Ki [18]: 5.91 nM
ID/g (Rattus norvegicus [12]): 0.029%
ID/g (Rattus norvegicus [13]): 0.017%
ID/g (Rattus norvegicus [14]): 0.066%
ID/g (Rattus norvegicus [15]): 0.155%
Ki (D(2) dopamine receptor): 0.38 nM
ID/brain (Rattus norvegicus [16]): 0.61%
ID/g (Rattus norvegicus [16]): 0.39%
ID/g (Rattus norvegicus [17]): 0.012%

COc1cc(Br)cc(C(=O)NC2CCN(Cc3ccc(F)cc3)CC2)c1OC
Ki [1]: 94 nM
ID/g (Rattus norvegicus [3]): 0.025%
ID/g (Rattus norvegicus [4]): 0.012%
Ki [2]: 3000 nM
ID/brain (Rattus norvegicus [5]): 0.27%
ID/g (Rattus norvegicus [5]): 0.14%
ID/brain (Rattus norvegicus [6]): 1.12%
ID/g (Rattus norvegicus [6]): 0.58%
ID/brain (Rattus norvegicus [7]): 0.21%
ID/g (Rattus norvegicus [7]): 0.12%
ID/brain (Rattus norvegicus [8]): 0.2%
ID/g (Rattus norvegicus [8]): 0.1%
ID/brain (Rattus norvegicus [9]): 0.36%
ID/g (Rattus norvegicus [9]): 0.2%
ID/brain (Rattus norvegicus [10]): 0.2%
ID/g (Rattus norvegicus [10]): 0.12%
ID/g (Rattus norvegicus [12]): 0.016%
ID/g (Rattus norvegicus [13]): 0.013%
ID/g (Rattus norvegicus [14]): 0.036%
ID/g (Rattus norvegicus [15]): 0.088%
ID/brain (Rattus norvegicus [16]): 0.55%
ID/g (Rattus norvegicus [16]): 0.32%
ID/g (Rattus norvegicus [17]): 0.012%

COc1cccc(C(=O)NC2CCN(Cc3ccccc3)CC2)c1OC
Ki (D(2) dopamine receptor): 0.63 nM

CCN1CCC[C@H]1CNC(=O)c1c(O)c(I)cc(OC)c1OC [IOXIPRIDE]
Ki [18]: 0.16 nM
